From ChEMBL document CHEMBL4024747, “Design, Synthesis, and Biological Activities of Vibsanin B Derivatives: A New Class of HSP90 C-Terminal Inhibitors” (J Med Chem, 2017)
Activity calls are given as the source filed them. No cut-off for these calls is given here.

Assays:
MCF7 = assay: Antiproliferative activity against human MCF7 cells assessed as reduction in cell viability after 48 hrs by MTT assay; type: functional, cell-based; details: MCF7, 48 h
MDA-MB-468 = assay: Antiproliferative activity against human MDA-MB-468 cells assessed as reduction in cell viability after 48 hrs by MTT assay; type: functional, cell-based; details: MDA-MB-468, 48 h
SK-BR-3 = assay: Antiproliferative activity against human SKBR3 cells assessed as reduction in cell viability after 48 hrs by MTT assay; type: functional, cell-based; details: SK-BR-3, 48 h
[1] = molecular target: Heat shock protein HSP 90-beta (Homo sapiens) (UniProt P08238); assay: Inhibition of recombinant human Biotin-labeled N-terminal His/Avi-tagged HSP90beta C-terminal domain (527 to 724 residues) expressed in Escherichia coli interaction with GST-tagged Cyp40 at 1 to 100 uM after 30 mins by Alphascreen assay
How it was run: (§1)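 AlphaScreen assay: biotin-labelled HSP90β C-terminus (aa 527–724) mixed with GST-Cyp40 and compound (1–100 μM; novobiocin 500 μM) for 30 min at room temperature. Glutathione acceptor beads added for 30 min, then streptavidin donor beads for 10 min. Excitation at 680 nm, emission read at 520–620 nm; percent activity calculated against enzyme and background wells.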

[2] = molecular target: Heat shock protein HSP 90-alpha (Homo sapiens) (UniProt P07900); assay: Inhibition of FITC-geldanamycin binding to human FLAG-tagged HSP90alpha N-terminal domain
[3] = molecular target: Heat shock protein HSP 90-beta (Homo sapiens) (UniProt P08238); assay: Inhibition of FITC-geldanamycin binding to human FLAG-tagged HSP90beta N-terminal domain
SMMC-7721 = assay: Antiproliferative activity against human SMMC7721 cells assessed as reduction in cell viability after 48 hrs by MTT assay; type: functional, cell-based; details: SMMC-7721, 48 h
A549 = assay: Antiproliferative activity against human A549 cells assessed as reduction in cell viability after 48 hrs by MTT assay; type: functional, cell-based; details: A549, 48 h
HL-60 = assay: Antiproliferative activity against human HL60 cells assessed as reduction in cell viability after 48 hrs by MTT assay; type: functional, cell-based; details: HL-60, 48 h
SW480 = assay: Antiproliferative activity against human SW480 cells assessed as reduction in cell viability after 48 hrs by MTT assay; type: functional, cell-based; details: SW480, 48 h
Oryctolagus cuniculus = species: Oryctolagus cuniculus; assay: Inhibition of HSP90 in rabbit reticulocyte lysate assessed as decrease in HSP90-dependant refolding of firefly luciferase at 10 uM after 30 mins by luciferase gene based assay
How it was run: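 Firefly luciferase heat-denatured at 41 °C for 10 min, then added with rabbit reticulocyte lysate to compounds at 10 μM. Renaturation at room temperature for 3 h; luciferin substrate added and luminescence read. Refolding expressed relative to DMSO; novobiocin at 500 μM as reference. Three independent experiments.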

HepG2 = assay: Antiproliferative activity against human HepG2 cells assessed as reduction in cell viability after 48 hrs by MTT assay; type: functional, cell-based; details: HepG2, 48 h
AGS = assay: Antiproliferative activity against human AGS cells assessed as reduction in cell viability after 48 hrs by MTT assay; type: functional, cell-based
Huh-7 = assay: Antiproliferative activity against human HuH7 cells assessed as reduction in cell viability after 48 hrs by MTT assay; type: functional, cell-based; details: Huh-7, 48 h
HeLa = assay: Antiproliferative activity against human HeLa cells assessed as reduction in cell viability after 48 hrs by MTT assay; type: functional, cell-based
BT-474 [4] = assay: Antiproliferative activity against human BT474 cells assessed as reduction in cell viability after 48 hrs by MTT assay; type: functional, cell-based; details: BT-474, 48 h
BEAS-2B = assay: Cytotoxicity against human BEAS2B cells assessed as reduction in cell viability after 48 hrs by MTT assay; type: cell-based
Danio rerio = species: Danio rerio; assay: Toxicity in 3 days post fertilized zebrafish embryo assessed as changes in embryonic phenotypes at 4 to 16 uM after 12 hrs; details: in vivo
[5] = molecular target: Heat shock protein HSP 90-beta (Homo sapiens) (UniProt P08238); assay: Inhibition of recombinant human Biotin-labeled N-terminal His/Avi-tagged HSP90beta C-terminal domain (527 to 724 residues) expressed in Escherichia coli interaction with GST-tagged Cyp40 at 100 uM after 30 mins by Alphascreen assay; how it was run: as §1
[6] = molecular target: T1, Heat shock protein HSP90 (Homo sapiens) (UniProt P07900+P08238); assay: Inhibition of HSP90 in human BT474 cells assessed as decrease in c-Raf protein expression at 1.25 to 5 uM after 24 hrs by Western blot analysis; type: cell-based
[7] = molecular target: T1, Heat shock protein HSP90 (Homo sapiens); assay: Inhibition of HSP90 in human BT474 cells assessed as decrease in Her2 protein expression at 1.25 to 5 uM after 24 hrs by Western blot analysis; type: cell-based
How it was run: (§2)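 BT474 cells lysed directly in 2× Laemmli buffer; proteins resolved on 12% acrylamide gel and transferred to PVDF. Blocked overnight at 4 °C in 5% skim milk, then probed 1 h at room temperature with antibodies to HER2, pAkt, CDK4, HSP90, HSP70 and HSP27. Chemiluminescent detection with β-actin as loading control; run in triplicate.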

[8] = molecular target: T1, Heat shock protein HSP90 (Homo sapiens); assay: Inhibition of HSP90 in human BT474 cells assessed as decrease in p-Akt expression at 1.25 to 5 uM after 24 hrs by Western blot analysis; type: cell-based; how it was run: as §2
[9] = molecular target: T1, Heat shock protein HSP90 (Homo sapiens); assay: Inhibition of HSP90 in human BT474 cells assessed as decrease in CDK4 protein expression at 1.25 to 5 uM after 24 hrs by Western blot analysis; type: cell-based; how it was run: as §2
[10] = molecular target: T1, Heat shock protein HSP90 (Homo sapiens); assay: Inhibition of HSP90 in human BT474 cells assessed as induction of HSP70 expression at 1.25 to 5 uM after 24 hrs by Western blot analysis; type: cell-based; how it was run: as §2
[11] = molecular target: T1, Heat shock protein HSP90 (Homo sapiens); assay: Inhibition of HSP90 in human BT474 cells assessed as induction of HSP27 expression at 1.25 to 5 uM after 24 hrs by Western blot analysis; type: cell-based; how it was run: as §2
BT-474 [12] = assay: Cell cycle arrest in human BT474 cells assessed as accumulation at subG1 phase at 2.5 uM after 16 hrs by propidium iodide-staining based FACS analysis (reference value: 0.81%); type: functional
BT-474 [13] = assay: Cell cycle arrest in human BT474 cells assessed as accumulation at G0/G1 phase at 2.5 uM after 16 hrs by propidium iodide-staining based FACS analysis (reference value: 74.88%); type: functional
BT-474 [14] = assay: Cell cycle arrest in human BT474 cells assessed as accumulation at S phase at 2.5 uM after 16 hrs by propidium iodide-staining based FACS analysis (reference value: 8.52%); type: functional
BT-474 [15] = assay: Cell cycle arrest in human BT474 cells assessed as accumulation at G2/M phase at 2.5 uM after 16 hrs by propidium iodide-staining based FACS analysis (reference value: 15.79%); type: functional
BT-474 [16] = assay: Cell cycle arrest in human BT474 cells assessed as accumulation at subG1 phase at 5 uM after 16 hrs by propidium iodide-staining based FACS analysis (reference value: 0.81%); type: functional
BT-474 [17] = assay: Cell cycle arrest in human BT474 cells assessed as accumulation at G0/G1 phase at 5 uM after 16 hrs by propidium iodide-staining based FACS analysis (reference value: 74.88%); type: functional
BT-474 [18] = assay: Cell cycle arrest in human BT474 cells assessed as accumulation at S phase at 5 uM after 16 hrs by propidium iodide-staining based FACS analysis (reference value: 8.52%); type: functional
BT-474 [19] = assay: Cell cycle arrest in human BT474 cells assessed as accumulation at G2/M phase at 5 uM after 16 hrs by propidium iodide-staining based FACS analysis (reference value: 15.79%); type: functional
[20] = Half life of compound in toluene at 110 degreeC by HPLC analysis; type: physicochemical
How it was run: (§3)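 Thermostability in toluene at 110 °C or 60 °C followed by HPLC; half-life estimated.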

[21] = Drug metabolism in deionized water assessed as compound decomposition at 100 degreeC after 10 mins by HPLC analysis relative to control; type: physicochemical; details: read-out: Drug metabolism
How it was run: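 Thermostability determined by HPLC after heating in deionized water at 100 °C for 10 min; decomposition recorded in percent.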

[22] = Stability of compound in pH 7.4 PBS at 37 degreeC after 12 hrs by HPLC analysis; type: physicochemical; details: buffer, pH 7.4, 12 h
How it was run: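 Solution stability determined by HPLC after incubation in PBS pH 7.4 at 37 °C for 12 h.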

[23] = Stability of compound in DMSO at 4 degreeC after 4 weeks HPLC analysis; type: physicochemical; details: 672 h
[24] = Half life of compound in toluene at 60 degreeC by HPLC analysis; type: physicochemical; how it was run: as §3
[25] = molecular target: Luciferin 4-monooxygenase (Photinus pyralis) (UniProt P08659); assay: Inhibition of firefly luciferase activity using luciferin substrate at 10 uM after 30 mins by luminescence assay
Sequence of Luciferin 4-monooxygenase (Photinus pyralis) (P08659 whole entry): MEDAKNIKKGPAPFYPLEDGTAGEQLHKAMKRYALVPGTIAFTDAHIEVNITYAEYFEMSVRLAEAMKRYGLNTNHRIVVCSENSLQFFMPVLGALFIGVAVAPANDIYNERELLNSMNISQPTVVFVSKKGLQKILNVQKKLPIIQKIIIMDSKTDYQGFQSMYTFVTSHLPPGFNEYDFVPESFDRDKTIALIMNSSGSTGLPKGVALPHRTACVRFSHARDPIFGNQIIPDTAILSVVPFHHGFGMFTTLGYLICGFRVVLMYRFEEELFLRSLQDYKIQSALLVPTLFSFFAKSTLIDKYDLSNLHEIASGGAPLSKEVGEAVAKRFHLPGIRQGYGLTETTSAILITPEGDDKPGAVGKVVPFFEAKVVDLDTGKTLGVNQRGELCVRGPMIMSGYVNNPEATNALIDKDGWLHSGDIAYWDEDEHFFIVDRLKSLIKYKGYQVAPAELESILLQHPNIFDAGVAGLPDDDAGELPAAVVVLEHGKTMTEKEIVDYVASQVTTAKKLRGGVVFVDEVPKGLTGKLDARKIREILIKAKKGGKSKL

Sequence of Heat shock protein HSP 90-beta (Homo sapiens) (P08238 whole entry, the tested form may be a part): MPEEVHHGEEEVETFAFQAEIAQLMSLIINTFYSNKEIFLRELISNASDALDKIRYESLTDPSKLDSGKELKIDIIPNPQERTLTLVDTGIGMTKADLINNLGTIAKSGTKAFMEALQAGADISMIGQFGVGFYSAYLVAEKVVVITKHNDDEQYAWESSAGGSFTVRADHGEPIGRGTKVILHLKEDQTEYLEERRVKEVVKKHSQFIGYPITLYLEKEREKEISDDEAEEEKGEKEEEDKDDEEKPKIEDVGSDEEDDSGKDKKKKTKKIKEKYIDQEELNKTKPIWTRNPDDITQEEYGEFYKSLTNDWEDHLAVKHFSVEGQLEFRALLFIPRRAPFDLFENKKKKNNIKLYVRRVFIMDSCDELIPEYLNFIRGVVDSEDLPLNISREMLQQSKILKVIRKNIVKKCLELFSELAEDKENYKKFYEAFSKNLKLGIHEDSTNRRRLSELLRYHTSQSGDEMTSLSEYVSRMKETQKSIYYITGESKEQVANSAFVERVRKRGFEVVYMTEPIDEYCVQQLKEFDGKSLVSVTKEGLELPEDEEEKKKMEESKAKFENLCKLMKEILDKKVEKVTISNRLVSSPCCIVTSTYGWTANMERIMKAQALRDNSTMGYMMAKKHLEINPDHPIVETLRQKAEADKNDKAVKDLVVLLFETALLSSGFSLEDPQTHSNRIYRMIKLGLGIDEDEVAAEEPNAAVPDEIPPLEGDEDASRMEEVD

IC50 (MCF7): 550 nM
IC50 (MDA-MB-468): 760 nM
IC50 (SK-BR-3): 1120 nM
inhibition [1]: Active
inhibition [2]: inactive
inhibition [3]: inactive
IC50 (SMMC-7721): 2940 nM
IC50 (A549): 940 nM
IC50 (HL-60): 840 nM
IC50 (SW480): 800 nM
inhibition (Oryctolagus cuniculus): Active
IC50 (HepG2): 2260 nM
IC50 (AGS): 860 nM
IC50 (Huh-7): 860 nM
IC50 (HeLa): 590 nM
IC50 (BT-474 [4]): 2640 nM
inhibition [5]: Active
inhibition [6]: Active
inhibition [7]: Active
inhibition [8]: Active
inhibition [9]: Active
inhibition [10]: Active
inhibition [11]: Active
half-life [20]: 5 min
degraded at 10 min [21]: 2.3%
Stability [22]: Stable
Stability [23]: Stable
half-life [24]: 20 min
inhibition [25]: inactive
Structure (SMILES): CC(C)=CCC[C@]1(C)/C=C/[C@@H](OC(=O)C=C(C)C)[C@](C)(O)/C=C/C(=O)/C(CN2CCN(C)CC2)=C\C1
IC50 (BEAS-2B): 2840 nM
Activity (Danio rerio): Non-Toxic
Activity (BT-474 [12]): 2.03%
Activity (BT-474 [13]): 73.18%
Activity (BT-474 [14]): 5.3%
Activity (BT-474 [15]): 19.49%
Activity (BT-474 [16]): 4.18%
Activity (BT-474 [17]): 61.89%
Activity (BT-474 [18]): 8.33%
Activity (BT-474 [19]): 25.6%
